Screening results: PubChem, Broad Institute
Shown are actives, neighbours in structure and some others; about 1.4% of the full set was active somewhere.
FN deposit inh = inhibitors of fibronectin matrix deposition, primary screen, AH1F cells, Alexa488-fibronectin fluorescence, plate reader. inhibition, % at 12.6 µM. AID 743247, 2014. AH1F fibroblasts, overnight. hit rate 0.086% among 350,000;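 active = mean inhibition across replicates of 30% or more, regardless of how many single replicates reach that level; inconclusive = mean under 30% yet at least half of replicates reach 30%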
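Schedule: 1 h cell adhesion before compound, then overnight fibronectin incubation; test system: AH1F fibroblast monolayer depositing Alexa488-labelled fibronectin into matrix; quantity: 10000 AH1F cells per well; probe or stimulus: fluorescent fibronectin at 24 nM final; signal: fluorescence, ex 485 nm, em 525 nm; evaluation: percent inhibition as loss of matrix-bound fibronectin fluorescence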
INS-1E GSIS act = GLuc luminescence reporter in INS-1E cells, primary screen for activators of glucose-dependent secretion of insulin; INS-1E GLuc reporter insulin secretion, 2-3 h; activation, % at 16.6 µM; hit rate 0.61% among 370,000;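 active = lowest replicate activation of at least 40%, so every replicate reaches that level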
ERp5 inh = inhibitors of ERp5-driven insulin aggregation, primary screen, biochemical, turbidity, absorbance 650 nm, single point. Protein disulfide-isomerase A6 (Homo sapiens), Q15084. 90 min. inhibition, % at 9.99 µM. hit rate 0.05% among 350,000. AID 651711, 2012;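 active = mean replicate inhibition above about 25%, with every replicate also reaching it, limit read from the data, passing the limit was not always enough; inconclusive = only one of those two criteria met; inactive = neither criterion met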
Env fusion inh = inhibitors of HIV-1 Env-driven cell-cell fusion, primary screen, HeLa-JRFL effector, CEM21 target cells, luciferase; hit rate 1.1% among 360,000; AID 651610, 2012; inhibition, % at 12.3 µM;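 active = mean replicate inhibition score of at least 50 and every replicate individually at or above 50; inconclusive = only one of the two criteria met; inactive = mean below 50 and not all replicates reaching 50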
PDI inh = inhibitors of human PDI, primary screen, biochemical, turbidity, single point, plate reader | Protein disulfide-isomerase (Homo sapiens), P07237 | PDI insulin aggregation turbidity, A650, 90 min | inhibition, % at 10 µM | hit rate 0.052% among 350,000;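 active = mean inhibition across replicates of 30% or more, whatever share of single replicates reach that level; inconclusive = mean inhibition below 30% while every single replicate reaches 30%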
Target sequence (P07237 whole entry, looked up): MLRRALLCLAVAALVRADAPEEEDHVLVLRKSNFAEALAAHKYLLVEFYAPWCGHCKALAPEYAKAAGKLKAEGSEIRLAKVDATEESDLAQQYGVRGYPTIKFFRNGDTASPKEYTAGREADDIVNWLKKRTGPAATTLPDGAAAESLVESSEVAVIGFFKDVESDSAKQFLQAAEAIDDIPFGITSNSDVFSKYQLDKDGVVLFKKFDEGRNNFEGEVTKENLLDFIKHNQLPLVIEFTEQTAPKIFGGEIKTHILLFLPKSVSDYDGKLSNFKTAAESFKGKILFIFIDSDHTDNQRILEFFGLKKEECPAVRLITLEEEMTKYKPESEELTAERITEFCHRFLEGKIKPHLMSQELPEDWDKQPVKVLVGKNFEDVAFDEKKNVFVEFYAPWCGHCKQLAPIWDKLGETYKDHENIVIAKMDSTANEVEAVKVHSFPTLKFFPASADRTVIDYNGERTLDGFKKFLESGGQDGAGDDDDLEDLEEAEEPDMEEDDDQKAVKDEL
A number is an active result; 0 = inactive; ? = inconclusive; - = no result shown; [ ] = another dose, or the depositor's remark.

SMILES	FN deposit inh	INS-1E GSIS act	ERp5 inh	Env fusion inh	PDI inh
COc1cccc(NC(=O)c2ccc(CN3CCN(c4ccccc4)CC3)cc2)c1	-	0	0	61.7	0
CC(=O)Nc1ccc(NC(=O)CSc2nc3ccccc3c(=O)n2CCCN2CCOCC2)cc1	0	0	0	0	0
CNC[C@H]1Oc2ncc(-c3ccc(C)cc3)cc2C(=O)N([C@@H](C)CO)C[C@H]1C	0	0	0	0	-
CCNc1nc(NC(C)CC)nc(Oc2ccc(=O)[nH]n2)n1 (stereo not given)	-	0	0	-	0
CCCCOc1ccc(S(=O)(=O)Nc2cccnc2)cc1	0	-	-	69.1	0
CC(C)n1c(SCc2ccccc2F)nc2c1c(=O)n(C)c(=O)n2C	0	0	0	0	-
CCNC(=O)C1(C)CCCN1Cc1cccc(C(F)(F)F)c1 (stereo not given)	-	44	0	0	0
Cc1cc(C(=O)OCC(=O)NCc2ccc(F)cc2)c2ccccc2n1	0	0	0	-	0
COc1ccc(S(=O)(=O)Nc2cccc3c2O[C@@H](CN(C)S(=O)(=O)c2ccc(OC)cc2)[C@H](C)CN([C@@H](C)CO)C3=O)cc1	-	-	0	0	-
COc1ccc(OC)c(NC(=O)c2cc3c(Cl)nc4ccccc4c3s2)c1	0	52.5	-	0	0
Cc1ccc(-c2csc3ncnc(SCC(N)=O)c23)cc1	0	45	0	0	0
COc1ccc(/C=N/NC(=O)c2ccoc2C)cc1COc1c(C)cccc1C	0	-	-	76	0
C[C@H](CO)N1C[C@H](C)[C@H](CN(C)S(=O)(=O)c2ccc(F)cc2)Oc2ccc(NC(=O)Nc3ccccc3)cc2CC1=O	-	0	0	55.2[16.7 µM]	-
CCCCCc1cc(=O)oc2c(C(CCN3CCCCC3)c3ccc(OC)cc3)c(OC)cc(OC)c12 (stereo not given)	0	-	0	0	0
C[C@H]1CN([C@@H](C)CO)C(=O)c2cccc(NC(=O)C3CCCCC3)c2O[C@H]1CN(C)C(=O)Nc1ccccc1	-	0	0	-	-
Cc1nc(N)c(C#N)c(-c2cccnc2)c1-c1ccccc1	0	41	0	0	0
COc1ccc(-c2ccc3c(c2)O[C@@H](CN(C)CC2CCOCC2)[C@H](C)CN([C@@H](C)CO)S3(=O)=O)cc1	0	0	0	0	-
O=[N+]([O-])c1ccc(N2CCC(=NOCc3ccc(Cl)cc3)CC2)cc1	0	-	-	74.6	0
CN(CC(=O)Nc1ccc(Cl)c(C(F)(F)F)c1)C(=O)c1cccs1	-	0	0	0	0
CCN(CC)C(=O)c1ncn2c1C(=O)N[C@H](C)C2	0	0	0	61.5	-
C[C@H]1CN([C@@H](C)CO)C(=O)c2cc(NC(=O)Nc3cccc4ccccc34)ccc2O[C@H]1CN(C)Cc1ccncc1	-	0	0	0	-
CC(Oc1cccc(Cl)c1)C(=O)NNC(=O)c1cccnc1 (stereo not given)	31	0	0	0	0
Cc1nnc(N2C(=O)C(O)=C(C(=O)c3ccco3)C2c2cccc([N+](=O)[O-])c2)s1 (stereo not given)	0	48	0	0	0
COc1ccc(S(=O)(=O)Nc2ccc3c(c2)CC(=O)N([C@@H](C)CO)C[C@@H](C)[C@@H](CN(C)S(=O)(=O)c2ccccc2)O3)cc1	-	0	-	0	-
CCN(C[C@H]1N[C@@](CC)(C(=O)OC)[C@H]2C(=O)N(Cc3ccccc3)C(=O)[C@@H]12)C(=O)c1ccc(C(C)(C)C)cc1	0	0	0	?	0
SMILES	FN deposit inh	INS-1E GSIS act	ERp5 inh	Env fusion inh	PDI inh
O=S(=O)(NC[C@H]1N[C@@H](CO)[C@H]1c1ccc(C2=CCCC2)cc1)c1ccccc1	0	0	0	-	-
COc1ccc(Cl)cc1S(=O)(=O)N1CCN=C1C	0	0	0	34	-
C[C@@H]1CN([C@@H](C)CO)C(=O)c2cc(NC(=O)Nc3cccc4ccccc34)ccc2O[C@H]1CN(C)S(=O)(=O)c1ccc(F)cc1	-	0	0	0	-
Cc1cc2oc(=O)cc(CN3CCOCC3)c2cc1Cl	0	0	0	0	0
CN(CC(=O)Nc1ccc(Cl)c(C(F)(F)F)c1)C(=O)C1(c2ccccc2)CC1	0	0	0	55.6	0
CC(=O)N1[C@@H]2c3ccc(-c4cccc(F)c4)c(=O)n3C[C@H]1[C@H](CO)[C@H]2C(=O)NCCCN(C)C	-	0	0	-	-
C(=N\Nc1nncc2ccccc12)/c1ccccn1	0	0	0	84.2	0
COC(=O)[C@]1(Cc2ccccc2)N[C@H](CN(C)C(=O)Nc2ccc(C(F)(F)F)cc2)[C@@H]2C(=O)N(Cc3ccccc3)C(=O)[C@@H]21	-	0	0	0	0
OC(CNc1nc(C(F)(F)F)nc2ccccc12)c1ccccc1 (stereo not given)	0	0	0	57.7	0
C=C1[C@@H](O)[C@H](CC(C)C)N(Cc2ccccc2Br)S1(=O)=O	0	45	0	0	0
O=C(c1ccc(F)cc1)N1CCCCN2[C@H](C1)[C@@H](c1ccc(-c3ccc(F)cc3)cc1)[C@@H]2CO	-	-	0	-	-
Cc1ccc(S(=O)(=O)N(C)C[C@@H]2Oc3ccc(NC(=O)Nc4ccc(C(F)(F)F)cc4)cc3CC(=O)N([C@@H](C)CO)C[C@@H]2C)cc1	0	0	0	0	-
COc1ccc(CCNC(=O)C2CCN(Cc3nc(-c4ccccc4F)oc3C)CC2)cc1OC	34	-	-	0	0
O=C(C[C@@H]1CC[C@@H]2[C@H](COC[C@H](O)CN2C(=O)c2ccccc2)O1)NCCCN1CCOCC1	0	0	0	0	-
CCOC(=O)C1=NN(C(=O)Nc2cccc(C(F)(F)F)c2)C2C(=O)N(c3cccc(C(F)(F)F)c3)C(=O)C12 (stereo not given)	-	100	-	-	0
Cc1ccc(S(=O)(=O)N(CC(O)CN2CCOCC2)c2cccc([N+](=O)[O-])c2)cc1 (stereo not given)	0	0	26.6	0	0
COC(=O)c1ccc2c(c1)NC(=O)C(N(CC(C)C)CC(C)C)S2 (stereo not given)	0	45.8	0	0	0
C[C@H](CO)N1C[C@H](C)[C@H](CN(C)C(=O)CN(C)C)Oc2ncc(-c3ccc(F)cc3)cc2C1=O	0	0	0	0	-
COc1cc(OC)c(C(=O)OCCCOC(=O)c2cc(OC)c(OC)cc2OC)cc1OC	0	0	0	0	0
